Measurements as given in ChEMBL document CHEMBL4007470, “Discovery of a 2'-fluoro-2'-C-methyl C-nucleotide HCV polymerase inhibitor and a phosphoramidate prodrug with favorable properties” (Bioorg Med Chem Lett, 2017).
pEC50, pIC50: −log10 of the molar value.

Key:
Hepatitis C virus [1] = assay: Antiviral activity against HCV genotype 1a infected in human HuH7 cells by luciferase reporter gene assay; type: functional, cell-based, Hepacivirus hominis, subtype 1a; conditions: Hepatitis C virus, subtype 1a, Huh-7
Hepatitis C virus [2] = assay: Antiviral activity against HCV genotype 1b infected in human HuH7 cells by luciferase reporter gene assay; type: functional, cell-based, Hepacivirus hominis; conditions: Hepatitis C virus, genotype 1b, Huh-7
Outline: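 Luciferase-reporter genotype 1b subgenomic replicon in Huh-7 cells; EC50 is concentration giving 50% inhibition. Values are averages of at least three repeats.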

Hepatitis C virus [3] = assay: Antiviral activity against HCV genotype 4a infected in human HuH7 cells by luciferase reporter gene assay; type: functional, cell-based, Hepacivirus hominis; conditions: Hepatitis C virus, genotype 4a, Huh-7
[4] = Hepatic extraction in human liver S9 fractions at 2 uM by LC-MS/MS analysis; type: ADME; conditions: liver S9 fractions, read-out: ERH
Outline: (§1)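 Compound at 2 μM incubated with S9 fractions at 37 °C for 90 min with NADPH and UDPGA. Quenched with aqueous acetonitrile/methanol containing internal standard and analysed by LC-MS/MS. Half-life from an exponential fit assuming first-order kinetics. Hepatic extraction predicted from half-life using the well-stirred model.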

[5] = Hepatic extraction in hamster liver S9 fractions at 2 uM by LC-MS/MS analysis; type: ADME; conditions: cricetinae, liver S9 fractions; read-out: ERH; outline: as §1
[6] = Half life in hamster plasma at 2 uM by LC-MS/MS analysis; type: ADME, cell-free; conditions: cricetinae
Outline: (§2)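 Compound at 2 μM incubated in plasma at 37 °C for up to 4 h. Aliquots quenched with 9 volumes of acetonitrile containing internal standard, then centrifuged. Supernatant analysed by LC-MS/MS.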

[7] = Half life in human plasma at 2 uM by LC-MS/MS analysis; type: ADME, cell-free; outline: as §2
[8] = Half life in human intestinal S9 fractions at 2 uM by LC-MS/MS analysis; type: ADME, Intestine; outline: as §1
[9] = Half life in hamster intestinal S9 fractions at 2 uM by LC-MS/MS analysis; type: ADME, Intestine; conditions: cricetinae, intestinal S9 fractions
[10] = Inhibition of HCV genotype 1b wild-type NS5B RNA dependent RNA polymerase; design: species or system Hepatitis C virus subtype 1b
[11] = tested on: RNA-directed RNA polymerase (Hepacivirus hominis), O39930 [UNDEFINED MUTATION]; assay: Inhibition of HCV genotype 1b wild-type NS5B RNA dependent RNA polymerase S282T mutant relative to control; conditions: Hepatitis C virus subtype 1b

Compound | pEC50 (Hepatitis C virus [1]) | pEC50 (Hepatitis C virus [2]) | pEC50 (Hepatitis C virus [3]) | also measured
CCOC(=O)[C@H](Cc1ccccc1)NP(=O)(OC[C@H]1O[C@@H](c2cnc3c(N)ncnn23)[C@](C)(F)[C@@H]1O)Oc1ccccc1 (stereo partly drawn) | 5.77 | 5.66 | – | –
CC[C@H](C)OC(=O)[C@H](C)NP(=O)(OC[C@H]1O[C@@H](c2cnc3c(N)ncnn23)[C@](C)(F)[C@@H]1O)Oc1ccccc1 (stereo partly drawn) | 6.09 | 6.17 | 6.34 | –
CCOC(=O)C(C)(C)NP(=O)(OC[C@H]1O[C@@H](c2cnc3c(N)ncnn23)[C@](C)(F)[C@@H]1O)Oc1ccccc1 (stereo partly drawn) | 6.23 | 6.10 | 6.82 | hepatic extraction ratio at 2 µM [4]: 0.62; hepatic extraction ratio at 2 µM [5]: 0.83; half-life at 2 µM [6]: 8.3 h; half-life at 2 µM [7]: 7.68 h; half-life at 2 µM [8]: 2.15 h; half-life at 2 µM [9]: 1.67 h
CC[C@H](C)OC(=O)C1(NP(=O)(OC[C@H]2O[C@@H](c3cnc4c(N)ncnn34)[C@](C)(F)[C@@H]2O)Oc2ccccc2)CCC1 (stereo partly drawn) | 4.73 | 4.79 | 5.68 | –
CC(C)C[C@H](NP(=O)(OC[C@H]1O[C@@H](c2ccc3c(N)ncnn23)[C@](C)(F)[C@@H]1O)Oc1ccccc1)C(=O)OC(C)C (stereo partly drawn) | 6.13 | 6.16 | 6.23 | –
CCOC(=O)C1(NP(=O)(OC[C@H]2O[C@@H](c3cnc4c(N)ncnn34)[C@](C)(F)[C@@H]2O)Oc2ccccc2)CCCC1 (stereo partly drawn) | 6.00 | 5.70 | 6.42 | –
CCOC(=O)[C@@H](NP(=O)(OC[C@H]1O[C@@H](c2cnc3c(N)ncnn23)[C@](C)(F)[C@@H]1O)Oc1ccccc1)C(C)C (stereo partly drawn) | 4.45 | 4.42 | 4.95 | –
CC[C@@H](C)OC(=O)[C@@H](C)NP(=O)(OC[C@H]1O[C@@H](c2cnc3c(N)ncnn23)[C@](C)(F)[C@@H]1O)Oc1ccccc1 (stereo partly drawn) | < 4.06 | < 4.06 | < 4.06 | –
CC(C)OC(=O)C1(NP(=O)(OC[C@H]2O[C@@H](c3cnc4c(N)ncnn34)[C@](C)(F)[C@@H]2O)Oc2ccccc2)CCOCC1 (stereo partly drawn) | 4.84 | 4.54 | 5.15 | –
CCOC(=O)[C@@H](NP(=O)(OC[C@H]1O[C@@H](c2cnc3c(N)ncnn23)[C@](C)(F)[C@@H]1O)Oc1ccccc1)C(C)(C)C (stereo partly drawn) | < 4.06 | < 4.06 | < 4.06 | –
CC[C@@H](C)OC(=O)C1(NP(=O)(OC[C@H]2O[C@@H](c3cnc4c(N)ncnn34)[C@](C)(F)[C@@H]2O)Oc2ccccc2)CCC1 (stereo partly drawn) | 5.19 | < 4.06 | 6.46 | –
CCC[C@H](NP(=O)(OC[C@H]1O[C@@H](c2cnc3c(N)ncnn23)[C@](C)(F)[C@@H]1O)Oc1ccccc1)C(=O)OCC (stereo partly drawn) | 6.41 | 6.19 | 6.57 | –
CC(C)(C)COC(=O)C(C)(C)NP(=O)(OC[C@H]1O[C@@H](c2cnc3c(N)ncnn23)[C@](C)(F)[C@@H]1O)Oc1ccccc1 (stereo partly drawn) | 5.21 | 4.69 | 5.37 | –
CC[C@@H](C)OC(=O)C(C)(C)NP(=O)(OC[C@H]1O[C@@H](c2cnc3c(N)ncnn23)[C@](C)(F)[C@@H]1O)Oc1ccccc1 (stereo partly drawn) | 4.54 | < 4.06 | 5.96 | –
COCCOC(=O)C1(NP(=O)(OC[C@H]2O[C@@H](c3cnc4c(N)ncnn34)[C@](C)(F)[C@@H]2O)Oc2ccccc2)CCC1 (stereo partly drawn) | 5.47 | 5.21 | 5.82 | –
CC[C@H](C)OC(=O)C(C)(C)NP(=O)(OC[C@H]1O[C@@H](c2cnc3c(N)ncnn23)[C@](C)(F)[C@@H]1O)Oc1ccccc1 (stereo partly drawn) | 4.44 | < 4.06 | 5.44 | –

Compound | pEC50 (Hepatitis C virus [1]) | pEC50 (Hepatitis C virus [2]) | pEC50 (Hepatitis C virus [3]) | also measured
CC[C@H](NP(=O)(OC[C@H]1O[C@@H](c2cnc3c(N)ncnn23)[C@](C)(F)[C@@H]1O)Oc1ccccc1)C(=O)OC(C)C (stereo partly drawn) | 5.59 | 5.25 | 5.70 | –
CCOC(=O)C[C@H](NP(=O)(OC[C@H]1O[C@@H](c2cnc3c(N)ncnn23)[C@](C)(F)[C@@H]1O)Oc1ccccc1)C(=O)OCC (stereo partly drawn) | 5.48 | 5.07 | 5.64 | –
CCOC(=O)[C@@H](C)NP(=O)(OC[C@H]1O[C@@H](c2cnc3c(N)ncnn23)[C@](C)(F)[C@@H]1O)Oc1ccccc1 (stereo partly drawn) | 4.83 | 4.58 | 5.24 | hepatic extraction ratio at 2 µM [4]: 0.28; hepatic extraction ratio at 2 µM [5]: 0.84; half-life at 2 µM [6]: 5.27 h; half-life at 2 µM [7]: 11.4 h; half-life at 2 µM [8]: > 13.2 h; half-life at 2 µM [9]: 3.2 h
CCOC(=O)[C@H](CCCCN)NP(=O)(OC[C@H]1O[C@@H](c2cnc3c(N)ncnn23)[C@](C)(F)[C@@H]1O)Oc1ccccc1 (stereo partly drawn) | < 4.06 | < 4.06 | 4.20 | –
C[C@@]1(F)[C@H](O)[C@@H](COP(=O)(O)OP(=O)(O)OP(=O)(O)O)O[C@H]1c1ccc2c(N)ncnn12 | – | < 4.05 | – | pIC50 [10]: 7.34; fold change (FC) [11]: 2.8
CC[C@@H](C)OC(=O)[C@H](C)NP(=O)(OC[C@H]1O[C@@H](c2cnc3c(N)ncnn23)[C@](C)(F)[C@@H]1O)Oc1ccccc1 (stereo partly drawn) | 6.28 | 6.25 | 6.43 | –
CC(C)OC(=O)C1(NP(=O)(OC[C@H]2O[C@@H](c3cnc4c(N)ncnn34)[C@](C)(F)[C@@H]2O)Oc2ccccc2)CCCC1 (stereo partly drawn) | 4.95 | 4.29 | 5.41 | –
CC(C)(C)COC(=O)C1(NP(=O)(OC[C@H]2O[C@@H](c3cnc4c(N)ncnn34)[C@](C)(F)[C@@H]2O)Oc2ccccc2)CCC1 (stereo partly drawn) | 4.14 | < 4.06 | 4.11 | –
CCOC(=O)CC[C@H](NP(=O)(OC[C@H]1O[C@@H](c2cnc3c(N)ncnn23)[C@](C)(F)[C@@H]1O)Oc1ccccc1)C(=O)OCC (stereo partly drawn) | 5.92 | 5.47 | 6.08 | –
CC(C)OC(=O)[C@@H](C)NP(=O)(OC[C@H]1O[C@@H](c2cnc3c(N)ncnn23)[C@](C)(F)[C@@H]1O)Oc1ccccc1 (stereo partly drawn) | < 4.06 | < 4.06 | 4.24 | hepatic extraction ratio at 2 µM [4]: 0.17; hepatic extraction ratio at 2 µM [5]: 0.85; half-life at 2 µM [6]: 11.2 h; half-life at 2 µM [7]: 6.33 h; half-life at 2 µM [8]: > 13.2 h; half-life at 2 µM [9]: 6.92 h
CC(C)OC(=O)C1(NP(=O)(OC[C@H]2O[C@@H](c3cnc4c(N)ncnn34)[C@](C)(F)[C@@H]2O)Oc2ccccc2)CCCCC1 (stereo partly drawn) | 4.17 | 4.08 | – | –
CCOC(=O)C1(NP(=O)(OC[C@H]2O[C@@H](c3cnc4c(N)ncnn34)[C@](C)(F)[C@@H]2O)Oc2ccccc2)CCC1 (stereo partly drawn) | 6.48 | 6.18 | 6.85 | hepatic extraction ratio at 2 µM [4]: 0.88; hepatic extraction ratio at 2 µM [5]: 0.91; half-life at 2 µM [6]: 7 h; half-life at 2 µM [7]: 11.1 h; half-life at 2 µM [8]: 2.92 h; half-life at 2 µM [9]: 1.17 h
CC[C@H](C)OC(=O)[C@@H](C)NP(=O)(OC[C@H]1O[C@@H](c2cnc3c(N)ncnn23)[C@](C)(F)[C@@H]1O)Oc1ccccc1 (stereo partly drawn) | 5.10 | 5.14 | 5.68 | –
COCCOC(=O)C(C)(C)NP(=O)(OC[C@H]1O[C@@H](c2cnc3c(N)ncnn23)[C@](C)(F)[C@@H]1O)Oc1ccccc1 (stereo partly drawn) | 5.37 | 5.21 | 6.09 | –
CC(C)OC(=O)[C@@H](NP(=O)(OC[C@H]1O[C@@H](c2cnc3c(N)ncnn23)[C@](C)(F)[C@@H]1O)Oc1ccccc1)C(C)C (stereo partly drawn) | < 4.06 | < 4.06 | < 4.06 | –
CCOC(=O)[C@H](CCCCNC(C)=O)NP(=O)(OC[C@H]1O[C@@H](c2cnc3c(N)ncnn23)[C@](C)(F)[C@@H]1O)Oc1ccccc1 (stereo partly drawn) | 4.22 | < 4.06 | 4.06 | –
